Source: ChEMBL document CHEMBL1140405, “6-Acylamino-2-aminoquinolines as potent melanin-concentrating hormone 1 receptor antagonists. Identification, structure-activity relationship, and investigation of binding mode” (J Med Chem, 2005)
≈ marks a conversion by molar mass, not a printed value. Where “and” joins values, the source holds several entries; their conditions need not be identical. Equal entries are not always repeated. Blank lines part the entries; values can stand above or below the compound they belong to.

Columns and labels:
[1] = molecular target: Melanin-concentrating hormone receptor 1 (Homo sapiens, UniProt Q99705); assay: Displacement of 150p M [125I]MCH from human MCH1R expressed in CHO-K1 cells at 10 uM; assay type: cell-based
Sequence of Melanin-concentrating hormone receptor 1 (Q99705 whole entry): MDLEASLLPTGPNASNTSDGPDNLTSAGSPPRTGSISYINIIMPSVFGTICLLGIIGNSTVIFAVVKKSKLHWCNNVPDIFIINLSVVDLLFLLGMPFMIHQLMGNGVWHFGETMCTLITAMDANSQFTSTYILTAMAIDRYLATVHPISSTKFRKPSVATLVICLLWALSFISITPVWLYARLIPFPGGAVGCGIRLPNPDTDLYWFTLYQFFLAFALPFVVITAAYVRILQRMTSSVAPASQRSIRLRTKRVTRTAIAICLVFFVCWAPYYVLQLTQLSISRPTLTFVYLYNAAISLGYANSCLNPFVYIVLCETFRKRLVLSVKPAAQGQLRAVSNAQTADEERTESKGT

[2] = molecular target: T1, 5-hydroxytryptamine receptor 2C (Homo sapiens, UniProt P28335); assay: Inhibitory concentration against human 5-hydroxytryptamine 2C receptor expressed in CHO-K1 cells using [3H]mesulergine; assay type: cell-based
T1 sequence (P28335 whole entry): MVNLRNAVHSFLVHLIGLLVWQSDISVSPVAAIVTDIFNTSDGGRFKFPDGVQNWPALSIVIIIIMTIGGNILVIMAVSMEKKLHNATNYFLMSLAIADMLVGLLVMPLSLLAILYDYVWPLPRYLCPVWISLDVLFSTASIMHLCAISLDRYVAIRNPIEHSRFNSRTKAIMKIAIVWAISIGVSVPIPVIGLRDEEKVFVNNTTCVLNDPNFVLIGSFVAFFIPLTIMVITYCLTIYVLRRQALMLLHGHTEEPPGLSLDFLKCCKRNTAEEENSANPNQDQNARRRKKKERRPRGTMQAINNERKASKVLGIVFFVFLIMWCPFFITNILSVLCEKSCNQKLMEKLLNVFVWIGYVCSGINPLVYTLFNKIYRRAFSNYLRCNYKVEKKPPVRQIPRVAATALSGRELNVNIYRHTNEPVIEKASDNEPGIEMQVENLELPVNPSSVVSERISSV
Summary of the method: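 SPA competition binding on purchased membranes from CHO-K1 cells expressing h5-HT2c (4 μg/well), with YSi-WGA beads (0.4 mg/well) and [3H]mesulergine tracer, across various test-compound concentrations. Buffer is 50 mM Tris pH 7.7, 50 mM MgCl2 and 0.1% pargyline. Nonspecific binding uses 1 μM cold mesulergine. IC50 is taken by nonlinear regression.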

[3] = molecular target: Melanin-concentrating hormone receptor 2 (Homo sapiens, UniProt Q969V1); assay: Displacement of 30 pM [125I]-MCH from human MCH2R expressed in CHO-K1 in whole-cell binding assay
Sequence of Melanin-concentrating hormone receptor 2 (Q969V1 whole entry): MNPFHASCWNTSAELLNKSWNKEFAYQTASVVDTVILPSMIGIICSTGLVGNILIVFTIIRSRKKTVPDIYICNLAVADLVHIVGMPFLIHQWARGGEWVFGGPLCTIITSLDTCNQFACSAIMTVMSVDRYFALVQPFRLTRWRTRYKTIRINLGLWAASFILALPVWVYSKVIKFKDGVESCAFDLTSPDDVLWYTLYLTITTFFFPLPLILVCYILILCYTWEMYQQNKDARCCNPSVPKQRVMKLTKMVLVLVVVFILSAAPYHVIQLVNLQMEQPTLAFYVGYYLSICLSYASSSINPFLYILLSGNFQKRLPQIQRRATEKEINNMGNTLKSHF

[4] = Solubility was determined by addition of 10 mM DMSO solution of test compound to PBS (pH 7) until opalescence
D(1A) dopamine receptor = D(1A) dopamine receptor (Homo sapiens, UniProt P21728); assay: Inhibitory concentration against dopamine receptor D1
Sequence of D(1A) dopamine receptor (P21728 whole entry): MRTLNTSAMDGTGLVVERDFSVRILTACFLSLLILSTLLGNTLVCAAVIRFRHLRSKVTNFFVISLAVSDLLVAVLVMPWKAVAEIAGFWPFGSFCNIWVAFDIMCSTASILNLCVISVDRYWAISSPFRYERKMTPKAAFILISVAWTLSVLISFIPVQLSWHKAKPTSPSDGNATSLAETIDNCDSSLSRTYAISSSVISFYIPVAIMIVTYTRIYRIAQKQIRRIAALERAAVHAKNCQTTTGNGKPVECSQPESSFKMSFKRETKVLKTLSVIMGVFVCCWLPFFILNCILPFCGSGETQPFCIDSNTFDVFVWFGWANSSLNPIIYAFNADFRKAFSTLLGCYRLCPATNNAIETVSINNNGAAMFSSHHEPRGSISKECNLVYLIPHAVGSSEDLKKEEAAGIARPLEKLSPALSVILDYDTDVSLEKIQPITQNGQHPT

[5] = molecular target: Sodium-dependent dopamine transporter (Homo sapiens, UniProt Q01959); assay: Inhibitory concentration against dopamine transporter
Sequence of Sodium-dependent dopamine transporter (Q01959 whole entry): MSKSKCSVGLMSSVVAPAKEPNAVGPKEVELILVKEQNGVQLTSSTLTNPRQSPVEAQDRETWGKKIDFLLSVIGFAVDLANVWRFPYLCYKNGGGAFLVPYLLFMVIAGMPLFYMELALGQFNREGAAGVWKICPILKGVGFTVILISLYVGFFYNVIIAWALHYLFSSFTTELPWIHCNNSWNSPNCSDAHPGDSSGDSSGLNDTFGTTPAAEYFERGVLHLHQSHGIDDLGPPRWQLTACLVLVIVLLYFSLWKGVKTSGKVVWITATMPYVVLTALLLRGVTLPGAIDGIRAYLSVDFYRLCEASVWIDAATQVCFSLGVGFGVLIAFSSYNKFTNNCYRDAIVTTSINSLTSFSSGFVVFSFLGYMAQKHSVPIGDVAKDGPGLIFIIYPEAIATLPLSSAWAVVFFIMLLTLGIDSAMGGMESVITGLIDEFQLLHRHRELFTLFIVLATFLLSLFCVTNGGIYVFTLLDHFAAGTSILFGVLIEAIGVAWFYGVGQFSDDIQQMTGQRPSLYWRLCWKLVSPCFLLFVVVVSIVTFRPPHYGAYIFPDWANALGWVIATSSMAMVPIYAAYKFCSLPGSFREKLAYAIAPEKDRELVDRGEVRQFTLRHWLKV

[6] = molecular target: T2, Adrenergic receptor alpha-2 (Homo sapiens, UniProt P08913+P18825+P18089); assay: Inhibitory concentration against alpha-2 adrenergic receptor; assay type: protein assay
T2 sequence (P08913 whole entry): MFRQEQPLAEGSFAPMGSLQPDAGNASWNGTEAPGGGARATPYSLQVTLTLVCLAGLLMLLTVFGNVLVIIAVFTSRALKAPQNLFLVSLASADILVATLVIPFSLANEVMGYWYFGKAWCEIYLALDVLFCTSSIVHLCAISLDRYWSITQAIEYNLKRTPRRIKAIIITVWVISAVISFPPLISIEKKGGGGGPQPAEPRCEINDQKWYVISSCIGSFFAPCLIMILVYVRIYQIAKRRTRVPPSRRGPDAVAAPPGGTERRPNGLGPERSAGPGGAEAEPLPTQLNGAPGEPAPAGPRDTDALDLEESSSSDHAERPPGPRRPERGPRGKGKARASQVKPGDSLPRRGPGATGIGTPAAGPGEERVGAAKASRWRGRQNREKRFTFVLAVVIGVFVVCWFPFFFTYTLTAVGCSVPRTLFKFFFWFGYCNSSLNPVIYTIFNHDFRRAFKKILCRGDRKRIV
T2 sequence (P18825 whole entry): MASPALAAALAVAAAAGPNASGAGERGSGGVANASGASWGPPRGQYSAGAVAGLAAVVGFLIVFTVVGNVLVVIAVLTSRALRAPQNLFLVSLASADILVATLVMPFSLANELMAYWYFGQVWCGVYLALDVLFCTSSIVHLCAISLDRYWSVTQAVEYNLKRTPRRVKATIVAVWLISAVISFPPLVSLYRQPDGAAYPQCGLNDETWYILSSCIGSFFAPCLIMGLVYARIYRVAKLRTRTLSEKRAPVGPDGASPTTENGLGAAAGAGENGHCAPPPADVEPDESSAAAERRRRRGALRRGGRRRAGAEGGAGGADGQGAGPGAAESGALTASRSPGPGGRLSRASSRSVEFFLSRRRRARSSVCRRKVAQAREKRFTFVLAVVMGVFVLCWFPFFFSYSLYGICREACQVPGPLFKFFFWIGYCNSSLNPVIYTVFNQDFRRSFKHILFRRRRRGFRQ
T2 sequence (P18089 whole entry): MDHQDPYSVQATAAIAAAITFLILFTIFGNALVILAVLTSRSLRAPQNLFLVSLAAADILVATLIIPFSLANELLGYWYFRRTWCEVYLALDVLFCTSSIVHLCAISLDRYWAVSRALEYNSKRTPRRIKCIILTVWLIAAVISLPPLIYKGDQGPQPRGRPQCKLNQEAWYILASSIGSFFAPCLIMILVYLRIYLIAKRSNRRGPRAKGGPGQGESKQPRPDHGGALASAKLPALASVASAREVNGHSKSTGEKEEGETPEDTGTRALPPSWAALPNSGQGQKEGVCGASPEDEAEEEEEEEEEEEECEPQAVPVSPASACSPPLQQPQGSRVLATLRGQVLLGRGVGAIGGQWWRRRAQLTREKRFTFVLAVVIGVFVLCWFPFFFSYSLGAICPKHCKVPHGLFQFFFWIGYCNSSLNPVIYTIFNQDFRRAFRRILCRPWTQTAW

[7] = molecular target: 5-hydroxytryptamine receptor 2A (Homo sapiens, UniProt P28223); assay: Inhibitory concentration against 5-hydroxytryptamine 2A receptor
Sequence of 5-hydroxytryptamine receptor 2A (P28223 whole entry): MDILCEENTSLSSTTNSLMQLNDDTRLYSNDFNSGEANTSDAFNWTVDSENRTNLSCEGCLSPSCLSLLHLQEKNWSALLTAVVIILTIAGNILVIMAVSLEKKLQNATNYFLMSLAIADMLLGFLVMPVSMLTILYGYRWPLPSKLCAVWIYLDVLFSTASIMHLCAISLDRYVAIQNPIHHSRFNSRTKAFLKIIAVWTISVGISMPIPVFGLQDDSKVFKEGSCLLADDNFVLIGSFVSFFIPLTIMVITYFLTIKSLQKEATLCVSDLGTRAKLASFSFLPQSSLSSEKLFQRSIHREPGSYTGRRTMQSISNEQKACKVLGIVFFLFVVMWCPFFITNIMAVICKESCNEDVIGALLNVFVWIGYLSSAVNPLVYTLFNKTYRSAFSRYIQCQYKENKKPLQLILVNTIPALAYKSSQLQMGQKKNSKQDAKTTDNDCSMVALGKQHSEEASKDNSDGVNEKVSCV

Histamine H1 receptor = Histamine H1 receptor (Homo sapiens, UniProt P35367); assay: Inhibitory concentration against histamine H1 receptor
Sequence of Histamine H1 receptor (P35367 whole entry): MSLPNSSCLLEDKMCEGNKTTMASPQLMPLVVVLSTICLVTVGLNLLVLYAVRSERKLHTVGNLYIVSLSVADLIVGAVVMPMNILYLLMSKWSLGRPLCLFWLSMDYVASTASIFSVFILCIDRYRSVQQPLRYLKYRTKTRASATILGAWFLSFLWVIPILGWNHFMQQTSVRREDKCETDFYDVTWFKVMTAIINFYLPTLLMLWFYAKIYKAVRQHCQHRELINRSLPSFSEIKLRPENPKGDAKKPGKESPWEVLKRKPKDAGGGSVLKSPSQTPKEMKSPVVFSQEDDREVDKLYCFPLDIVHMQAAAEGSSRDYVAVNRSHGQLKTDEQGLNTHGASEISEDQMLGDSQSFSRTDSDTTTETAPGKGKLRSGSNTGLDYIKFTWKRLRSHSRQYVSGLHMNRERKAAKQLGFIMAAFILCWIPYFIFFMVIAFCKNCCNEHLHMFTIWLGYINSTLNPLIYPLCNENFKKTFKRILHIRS

Histamine H2 receptor = Histamine H2 receptor (Homo sapiens, UniProt P25021); assay: Inhibitory concentration against histamine H2 receptor
Sequence of Histamine H2 receptor (P25021 whole entry): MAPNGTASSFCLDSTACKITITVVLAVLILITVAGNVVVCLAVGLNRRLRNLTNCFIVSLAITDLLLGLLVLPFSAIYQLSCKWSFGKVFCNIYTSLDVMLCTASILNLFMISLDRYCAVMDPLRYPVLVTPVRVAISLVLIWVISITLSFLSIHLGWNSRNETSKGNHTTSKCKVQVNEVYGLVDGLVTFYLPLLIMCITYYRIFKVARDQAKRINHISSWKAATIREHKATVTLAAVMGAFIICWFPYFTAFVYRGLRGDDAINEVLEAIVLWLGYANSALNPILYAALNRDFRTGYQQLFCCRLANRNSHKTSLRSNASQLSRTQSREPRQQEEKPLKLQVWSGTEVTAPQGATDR

[8] = molecular target: T3, Muscarinic acetylcholine receptor M2 (Homo sapiens, UniProt P08172); assay: Inhibitory concentration against muscarinic acetylcholine receptor M2
T3 sequence (P08172 whole entry): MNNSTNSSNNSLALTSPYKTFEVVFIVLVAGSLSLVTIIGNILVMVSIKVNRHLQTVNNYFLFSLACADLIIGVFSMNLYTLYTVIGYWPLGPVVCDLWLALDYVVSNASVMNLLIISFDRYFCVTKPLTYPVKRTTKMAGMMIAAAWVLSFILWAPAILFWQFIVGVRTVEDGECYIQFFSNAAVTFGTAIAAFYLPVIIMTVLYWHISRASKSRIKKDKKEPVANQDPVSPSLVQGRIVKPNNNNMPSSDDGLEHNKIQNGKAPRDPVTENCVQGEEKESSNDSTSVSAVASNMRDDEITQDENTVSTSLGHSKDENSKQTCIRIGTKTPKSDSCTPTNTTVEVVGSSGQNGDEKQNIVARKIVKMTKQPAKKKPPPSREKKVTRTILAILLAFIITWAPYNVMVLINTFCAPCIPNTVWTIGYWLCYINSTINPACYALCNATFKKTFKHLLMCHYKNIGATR

[9] = molecular target: T4, Muscarinic acetylcholine receptor M1 (Homo sapiens, UniProt P11229); assay: Inhibitory concentration against muscarinic acetylcholine receptor M1
T4 sequence (P11229 whole entry): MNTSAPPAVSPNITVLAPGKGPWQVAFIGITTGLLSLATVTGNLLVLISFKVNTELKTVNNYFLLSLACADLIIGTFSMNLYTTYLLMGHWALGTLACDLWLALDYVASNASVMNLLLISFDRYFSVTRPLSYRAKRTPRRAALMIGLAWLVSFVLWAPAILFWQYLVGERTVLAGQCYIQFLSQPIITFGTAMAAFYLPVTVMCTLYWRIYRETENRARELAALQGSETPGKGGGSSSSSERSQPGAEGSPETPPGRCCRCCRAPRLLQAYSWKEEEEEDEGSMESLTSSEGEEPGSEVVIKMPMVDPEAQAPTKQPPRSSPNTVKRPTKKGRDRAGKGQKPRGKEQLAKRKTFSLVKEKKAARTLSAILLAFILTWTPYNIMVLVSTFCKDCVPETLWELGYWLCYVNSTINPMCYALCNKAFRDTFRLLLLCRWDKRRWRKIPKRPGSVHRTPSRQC

[10] = molecular target: 5-hydroxytryptamine receptor 1B (Homo sapiens, UniProt P28222); assay: Inhibitory concentration against 5-hydroxytryptamine 1B receptor
Sequence of 5-hydroxytryptamine receptor 1B (P28222 whole entry): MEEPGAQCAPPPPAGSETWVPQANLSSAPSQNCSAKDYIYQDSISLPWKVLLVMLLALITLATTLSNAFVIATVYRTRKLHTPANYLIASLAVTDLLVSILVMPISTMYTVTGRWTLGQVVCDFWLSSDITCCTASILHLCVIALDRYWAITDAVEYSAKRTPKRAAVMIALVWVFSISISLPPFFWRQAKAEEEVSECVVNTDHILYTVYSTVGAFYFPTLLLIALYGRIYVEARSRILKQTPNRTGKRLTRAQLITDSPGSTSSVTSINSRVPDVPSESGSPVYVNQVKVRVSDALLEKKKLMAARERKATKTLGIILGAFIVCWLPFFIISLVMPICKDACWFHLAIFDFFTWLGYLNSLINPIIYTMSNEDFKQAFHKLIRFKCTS

D(3) dopamine receptor = D(3) dopamine receptor (Homo sapiens, UniProt P35462); assay: Inhibitory concentration against dopamine receptor D3
Sequence of D(3) dopamine receptor (P35462 whole entry): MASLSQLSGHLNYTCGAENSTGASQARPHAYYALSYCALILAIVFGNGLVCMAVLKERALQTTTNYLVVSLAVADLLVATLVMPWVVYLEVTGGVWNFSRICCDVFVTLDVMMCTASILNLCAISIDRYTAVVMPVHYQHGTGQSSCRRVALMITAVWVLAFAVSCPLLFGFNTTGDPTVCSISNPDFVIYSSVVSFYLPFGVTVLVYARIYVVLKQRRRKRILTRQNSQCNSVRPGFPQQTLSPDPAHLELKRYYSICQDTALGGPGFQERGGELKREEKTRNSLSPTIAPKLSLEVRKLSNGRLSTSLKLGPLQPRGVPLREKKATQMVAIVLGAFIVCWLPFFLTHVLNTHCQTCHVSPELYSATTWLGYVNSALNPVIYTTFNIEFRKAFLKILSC

Structure (SMILES): Cc1cc(NC(C)CN(C)C)nc2ccc(NC(=O)/C=C/c3ccc(OC(F)(F)F)cc3)cc12 (configuration not stated)
IC50 [2]: 18 µM

Structure (SMILES): Cc1cc(OCCN(C)C)nc2ccc(NC(=O)COc3ccc(Cl)cc3Cl)cc12
IC50 (D(1A) dopamine receptor): 7.5 µM
IC50 [5]: > 10 µM
IC50 [6]: 0.25 µM
IC50 [2]: 2.6 µM and 2.5 µM
IC50 [7]: 0.61 µM
IC50 (Histamine H1 receptor): 3.5 µM
IC50 (Histamine H2 receptor): 0.87 µM
IC50 [8]: 4.5 µM
IC50 [9]: 1.7 µM
IC50 [3]: 8.7 µM
IC50 [10]: 0.2 µM
IC50 (D(3) dopamine receptor): 0.0013 µM

Structure (SMILES): Cc1cc(N2CC3CC2CN3)nc2ccc(NC(=O)COc3ccc(OC(F)(F)F)cc3)cc12 (configuration not stated)
IC50 [3]: 6.8 µM
solubility kinetic ([4]; PBS): 150 µM (≈ 70.9 µg/mL)

Structure (SMILES): Cc1cc(N2CCN(C)CC2)nc2ccc(NC(=O)COc3ccc(Cl)cc3Cl)cc12
IC50 [2]: 0.61 µM
IC50 [3]: > 10 µM
solubility kinetic ([4]; buffer): 25 µM (≈ 11.5 µg/mL)

Structure (SMILES): Cc1cc(N2CCC(N3CCCC3)CC2)nc2ccc(NC(=O)COc3ccc(OC(F)(F)F)cc3)cc12
IC50 [3]: 6.3 µM

More lines, now with the values ahead:

inhibition [1]: 71%
Structure (SMILES): CCN1CCN(c2cc(C)c3cc(NC(=O)c4cc(=O)c5ccccc5o4)ccc3n2)CC1

inhibition [1]: 40%
Structure (SMILES): CCN1CCN(c2cc(C)c3cc(NC(=O)c4ccc(OC)cc4)ccc3n2)CC1

inhibition [1]: 41%
Structure (SMILES): Cc1cc(N2CCN(c3ncccn3)CC2)nc2ccc(NC(=O)COc3ccc(Cl)cc3Cl)cc12

IC50 [2]: 5.9 µM
IC50 [3]: > 10 µM
solubility kinetic ([4]; PBS): 5 µM (≈ 2.17 µg/mL)
Structure (SMILES): Cc1cc(N(C)CCO)nc2ccc(NC(=O)COc3ccc(Cl)cc3Cl)cc12

IC50 [3]: > 10 µM
Structure (SMILES): CC(=O)OCCN(C)c1cc(C)c2cc(NC(=O)COc3ccc(Cl)cc3Cl)ccc2n1

IC50 [2]: 0.77 µM
solubility kinetic ([4]; buffer): 100 µM (≈ 44.7 µg/mL)
Structure (SMILES): CNCCN(C)c1cc(C)c2cc(NC(=O)COc3ccc(Cl)cc3Cl)ccc2n1

IC50 [2]: 2 µM
IC50 [3]: 3.7 µM
solubility kinetic ([4]; buffer): 25 µM (≈ 11.1 µg/mL)
Structure (SMILES): Cc1cc(N2CCNCC2)nc2ccc(NC(=O)COc3ccc(Cl)cc3Cl)cc12

solubility kinetic ([4]; PBS): 120 µM (≈ 56.9 µg/mL)
Structure (SMILES): Cc1cc(N2CCN(C)CC2)nc2ccc(NC(=O)COc3ccc(OC(F)(F)F)cc3)cc12
